# Laboratory results as given in ChEMBL document CHEMBL5661979, “Pharmacological inhibition of BMK1 suppresses tumor growth through promyelocytic leukemia protein” (Cancer Cell, 2010).
# Active and inactive are the calls of the source. No cut-off for these calls is given here.
# Key:
# [1] = biological target: Cyclin-dependent kinase 2 (Homo sapiens, UniProt P24941); test: Inhibition of CDK2 in human HeLa cells lysate at 50 uM pre incubated for 15 mins followed by ATP acyl phosphate probe addition and measured after 10 mins by LC-MS/MS analysis relative to control; assay type: subcellular; conditions: time 25.0 min
# Method in brief: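 KiNativ profiling in HeLa lysate (5 mg/mL total protein). Lysate incubated 15 min with inhibitor at 50, 10, 2, 0.8 or 0 μM. ATP or ADP acylphosphate probe then added (5 μM final) and reacted 10 min. Reaction stopped with urea and analysed by targeted MS, using up to four fragment ions per kinase peptide-probe conjugate. % inhibition taken against untreated lysate. Run in duplicate.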
# [2] = biological target: Glycogen synthase kinase-3 beta (Homo sapiens, UniProt P49841); test: Inhibition of GSK3B isoform 2 in human HeLa cells lysate at 50 uM pre incubated for 15 mins followed by ATP acyl phosphate probe addition and measured after 10 mins by LC-MS/MS analysis relative to control; assay type: subcellular; conditions: time 25.0 min
# Sequence of Glycogen synthase kinase-3 beta (P49841 whole entry, looked up, canonical isoform): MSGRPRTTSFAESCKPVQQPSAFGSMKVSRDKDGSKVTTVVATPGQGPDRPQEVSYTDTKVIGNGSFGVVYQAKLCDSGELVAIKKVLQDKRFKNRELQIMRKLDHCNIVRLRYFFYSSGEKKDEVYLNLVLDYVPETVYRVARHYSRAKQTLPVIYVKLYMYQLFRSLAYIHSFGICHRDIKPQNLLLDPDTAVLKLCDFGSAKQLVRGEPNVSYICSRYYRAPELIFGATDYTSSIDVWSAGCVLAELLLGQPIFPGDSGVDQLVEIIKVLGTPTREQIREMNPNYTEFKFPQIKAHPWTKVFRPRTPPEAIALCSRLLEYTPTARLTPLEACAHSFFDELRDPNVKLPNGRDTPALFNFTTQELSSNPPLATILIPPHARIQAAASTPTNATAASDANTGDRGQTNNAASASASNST
# [3] = biological target: T1, Serine/threonine-protein kinase Chk1 (Homo sapiens) (UniProt O14757); test: Inhibition of CHK1 in human HeLa cells lysate at 10 uM pre incubated for 15 mins followed by ATP acyl phosphate probe addition and measured after 10 mins by LC-MS/MS analysis relative to control; assay type: subcellular; conditions: time 25.0 min
# T1 sequence (whole entry): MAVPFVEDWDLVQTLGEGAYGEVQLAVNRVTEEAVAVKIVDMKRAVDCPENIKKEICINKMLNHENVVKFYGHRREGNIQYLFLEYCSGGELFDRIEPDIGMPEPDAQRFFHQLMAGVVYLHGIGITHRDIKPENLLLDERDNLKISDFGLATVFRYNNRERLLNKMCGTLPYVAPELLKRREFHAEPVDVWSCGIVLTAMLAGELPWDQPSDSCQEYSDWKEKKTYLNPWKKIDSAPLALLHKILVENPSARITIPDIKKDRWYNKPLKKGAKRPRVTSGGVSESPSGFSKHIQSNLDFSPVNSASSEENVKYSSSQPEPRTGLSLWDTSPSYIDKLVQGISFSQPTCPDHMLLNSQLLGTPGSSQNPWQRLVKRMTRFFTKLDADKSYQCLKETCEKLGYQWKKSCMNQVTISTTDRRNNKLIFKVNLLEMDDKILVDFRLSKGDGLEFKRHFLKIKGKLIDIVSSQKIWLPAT
# [4] = biological target: Mitogen-activated protein kinase; ERK1/ERK2 (Homo sapiens) (UniProt P27361+P28482); test: Inhibition of ERK1/2 in human HeLa cells assessed as reduction in EGF-induced ERK1/2 phosphorylation level at T202/Y204 residue at 1 to 5 uM pre incubated for 1 hr followed by EGF stimulation and measured after 17 mins by Western blot analysis; assay type: cell-based; conditions: dose 1-5 µM, time 77.0 min
# Sequence of Mitogen-activated protein kinase; ERK1/ERK2 (Homo sapiens) (P27361 whole entry, looked up): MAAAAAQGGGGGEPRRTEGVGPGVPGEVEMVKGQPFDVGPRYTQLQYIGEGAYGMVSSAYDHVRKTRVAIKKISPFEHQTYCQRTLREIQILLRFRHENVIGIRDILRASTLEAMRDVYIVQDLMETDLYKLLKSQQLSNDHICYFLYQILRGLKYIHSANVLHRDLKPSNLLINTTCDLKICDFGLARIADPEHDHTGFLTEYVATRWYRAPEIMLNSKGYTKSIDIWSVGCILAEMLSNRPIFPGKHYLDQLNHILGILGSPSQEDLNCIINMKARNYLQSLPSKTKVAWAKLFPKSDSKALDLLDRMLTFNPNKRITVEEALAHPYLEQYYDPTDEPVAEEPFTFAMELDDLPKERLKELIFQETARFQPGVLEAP
# Sequence of Mitogen-activated protein kinase; ERK1/ERK2 (Homo sapiens) (P28482 whole entry, looked up): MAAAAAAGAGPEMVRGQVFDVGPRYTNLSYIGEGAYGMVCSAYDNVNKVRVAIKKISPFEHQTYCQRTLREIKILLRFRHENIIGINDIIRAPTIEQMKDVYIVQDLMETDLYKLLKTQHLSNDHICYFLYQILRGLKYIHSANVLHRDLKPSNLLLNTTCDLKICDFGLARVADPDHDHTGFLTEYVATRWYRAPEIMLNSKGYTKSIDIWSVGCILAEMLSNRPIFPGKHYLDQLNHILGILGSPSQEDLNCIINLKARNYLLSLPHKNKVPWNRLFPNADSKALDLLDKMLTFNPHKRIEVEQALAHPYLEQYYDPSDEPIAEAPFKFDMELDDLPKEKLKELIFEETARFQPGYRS
# [5] = biological target: Cyclin-dependent kinase 11B (Homo sapiens, UniProt P21127); test: Inhibition of PITSLRE in human HeLa cells lysate at 50 uM pre incubated for 15 mins followed by ATP acyl phosphate probe addition and measured after 10 mins by LC-MS/MS analysis relative to control; assay type: subcellular; conditions: time 25.0 min
# Sequence of Cyclin-dependent kinase 11B (P21127 whole entry): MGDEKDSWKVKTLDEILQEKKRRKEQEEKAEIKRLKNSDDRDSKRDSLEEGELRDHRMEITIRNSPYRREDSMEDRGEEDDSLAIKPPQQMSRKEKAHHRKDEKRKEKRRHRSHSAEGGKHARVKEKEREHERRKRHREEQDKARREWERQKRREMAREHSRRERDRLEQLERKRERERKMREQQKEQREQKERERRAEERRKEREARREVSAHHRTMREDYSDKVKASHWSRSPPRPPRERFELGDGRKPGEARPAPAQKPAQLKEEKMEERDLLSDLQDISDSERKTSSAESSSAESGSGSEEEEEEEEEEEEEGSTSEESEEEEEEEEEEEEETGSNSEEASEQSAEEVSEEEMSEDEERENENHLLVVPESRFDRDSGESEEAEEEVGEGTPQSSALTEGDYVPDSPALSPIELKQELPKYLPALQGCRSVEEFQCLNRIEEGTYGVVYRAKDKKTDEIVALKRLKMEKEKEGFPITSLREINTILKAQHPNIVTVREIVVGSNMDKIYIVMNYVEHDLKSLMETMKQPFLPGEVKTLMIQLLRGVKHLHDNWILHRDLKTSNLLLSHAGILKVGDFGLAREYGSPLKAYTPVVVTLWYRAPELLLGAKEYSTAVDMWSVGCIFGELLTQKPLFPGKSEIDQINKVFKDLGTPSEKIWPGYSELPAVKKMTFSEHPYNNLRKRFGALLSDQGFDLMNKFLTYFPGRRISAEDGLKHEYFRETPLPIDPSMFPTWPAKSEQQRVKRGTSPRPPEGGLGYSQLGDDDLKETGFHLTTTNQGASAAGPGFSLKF
# [6] = biological target: T2, Serine/threonine-protein kinase B-raf (Homo sapiens, UniProt P15056); test: Inhibition of BRAF in human HeLa cells lysate at 10 uM pre incubated for 15 mins followed by ADP acyl phosphate probe addition and measured after 10 mins by LC-MS/MS analysis relative to control; assay type: subcellular; conditions: time 25.0 min
# T2 sequence (P15056 whole entry, the tested form may be a part): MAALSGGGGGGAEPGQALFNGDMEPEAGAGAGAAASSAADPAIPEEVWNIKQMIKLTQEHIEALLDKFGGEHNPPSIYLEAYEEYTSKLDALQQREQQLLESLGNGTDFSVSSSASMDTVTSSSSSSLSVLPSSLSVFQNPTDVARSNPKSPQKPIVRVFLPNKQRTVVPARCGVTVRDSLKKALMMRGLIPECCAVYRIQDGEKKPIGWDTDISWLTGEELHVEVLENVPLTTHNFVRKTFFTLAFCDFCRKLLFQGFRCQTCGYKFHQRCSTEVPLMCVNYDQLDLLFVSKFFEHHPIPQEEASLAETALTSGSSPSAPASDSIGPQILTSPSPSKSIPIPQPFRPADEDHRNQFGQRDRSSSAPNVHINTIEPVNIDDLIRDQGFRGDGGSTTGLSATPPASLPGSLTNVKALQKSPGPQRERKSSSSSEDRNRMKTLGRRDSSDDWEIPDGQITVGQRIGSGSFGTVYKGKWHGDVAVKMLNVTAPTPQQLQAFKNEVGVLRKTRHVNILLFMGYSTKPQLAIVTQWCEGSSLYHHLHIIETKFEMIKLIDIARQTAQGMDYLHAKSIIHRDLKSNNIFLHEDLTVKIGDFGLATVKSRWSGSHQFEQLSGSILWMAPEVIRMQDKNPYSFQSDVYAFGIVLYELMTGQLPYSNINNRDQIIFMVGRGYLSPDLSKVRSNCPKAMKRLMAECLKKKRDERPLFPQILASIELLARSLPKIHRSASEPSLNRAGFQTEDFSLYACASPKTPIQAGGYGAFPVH
# Method in brief: (§1)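 KiNativ-type profiling in HeLa lysate (5 mg/mL total protein). Lysate preincubated 15 min with inhibitor at 50, 10, 2, 0.8 or 0 μM, then ATP or ADP acylphosphate probe added (5 μM final) for 10 min. Reaction stopped with urea and analysed by targeted MS, using up to four fragment ions per kinase peptide-probe conjugate. % inhibition calculated against untreated lysate. Duplicate reactions.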
# [7] = biological target: Non-receptor tyrosine-protein kinase TNK1 (Homo sapiens, UniProt Q13470); test: Inhibition of TNK1 in human HeLa cells lysate pre incubated for 15 mins followed by ADP acyl phosphate probe addition and measured after 10 mins by LC-MS/MS analysis; assay type: subcellular
# Sequence of Non-receptor tyrosine-protein kinase TNK1 (Q13470 whole entry): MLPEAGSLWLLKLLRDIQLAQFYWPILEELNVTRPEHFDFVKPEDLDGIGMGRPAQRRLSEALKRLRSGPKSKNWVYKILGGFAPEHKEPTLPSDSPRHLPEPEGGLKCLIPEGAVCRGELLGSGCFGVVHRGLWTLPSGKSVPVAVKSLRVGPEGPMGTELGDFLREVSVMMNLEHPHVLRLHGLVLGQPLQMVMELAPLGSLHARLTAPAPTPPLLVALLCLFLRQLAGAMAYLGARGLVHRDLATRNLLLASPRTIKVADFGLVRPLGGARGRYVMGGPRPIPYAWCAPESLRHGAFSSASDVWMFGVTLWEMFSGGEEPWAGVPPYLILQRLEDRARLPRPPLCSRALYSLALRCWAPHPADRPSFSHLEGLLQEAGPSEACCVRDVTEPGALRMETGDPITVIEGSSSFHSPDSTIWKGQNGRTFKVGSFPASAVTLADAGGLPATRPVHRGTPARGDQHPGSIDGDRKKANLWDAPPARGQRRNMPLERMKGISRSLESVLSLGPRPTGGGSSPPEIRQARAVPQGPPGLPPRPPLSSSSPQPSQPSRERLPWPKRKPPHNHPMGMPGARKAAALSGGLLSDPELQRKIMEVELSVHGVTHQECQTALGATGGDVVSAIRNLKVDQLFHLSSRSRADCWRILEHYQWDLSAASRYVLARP
# [8] = biological target: 5'-AMP-activated protein kinase catalytic subunit alpha-1 (Homo sapiens, UniProt Q13131); test: Inhibition of AMPKalpha1 in human HeLa cells lysate at 50 uM pre incubated for 15 mins followed by ADP acyl phosphate probe addition and measured after 10 mins by LC-MS/MS analysis relative to control; assay type: subcellular; conditions: time 25.0 min
# Sequence of 5'-AMP-activated protein kinase catalytic subunit alpha-1 (Q13131 whole entry, looked up, the tested form may be a part): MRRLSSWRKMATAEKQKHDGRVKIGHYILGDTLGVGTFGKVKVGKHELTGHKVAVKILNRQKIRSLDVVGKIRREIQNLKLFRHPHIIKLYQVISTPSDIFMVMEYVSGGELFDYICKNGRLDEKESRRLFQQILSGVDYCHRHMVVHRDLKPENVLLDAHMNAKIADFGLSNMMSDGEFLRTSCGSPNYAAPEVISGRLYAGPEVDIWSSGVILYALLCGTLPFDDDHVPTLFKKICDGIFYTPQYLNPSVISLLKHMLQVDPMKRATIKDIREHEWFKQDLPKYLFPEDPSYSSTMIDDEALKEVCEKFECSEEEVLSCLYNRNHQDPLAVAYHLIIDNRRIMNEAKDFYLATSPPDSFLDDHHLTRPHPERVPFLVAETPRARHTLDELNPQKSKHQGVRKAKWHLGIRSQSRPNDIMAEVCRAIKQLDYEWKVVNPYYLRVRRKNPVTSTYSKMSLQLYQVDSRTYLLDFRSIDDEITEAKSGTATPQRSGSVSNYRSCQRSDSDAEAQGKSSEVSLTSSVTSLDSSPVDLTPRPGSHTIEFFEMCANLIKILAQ
# Method in brief: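 HeLa cell lysates (5 mg/mL total protein) were preincubated with inhibitor at 0, 0.8, 2, 10 or 50 μM for 15 min. ATP or ADP acylphosphate probe was then added (5 μM final) for 10 min, and reactions were stopped with urea. Up to four fragment ions per kinase probe-peptide were quantified by targeted MS. % inhibition was taken relative to untreated lysate. Run in duplicate.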
# [9] = biological target: Serine/threonine-protein kinase Nek7 (Homo sapiens, UniProt Q8TDX7); test: Inhibition of NEK7 in human HeLa cells lysate pre incubated for 15 mins followed by ATP acyl phosphate probe addition and measured after 10 mins by LC-MS/MS analysis; assay type: subcellular
# Sequence of Serine/threonine-protein kinase Nek7 (Q8TDX7 whole entry): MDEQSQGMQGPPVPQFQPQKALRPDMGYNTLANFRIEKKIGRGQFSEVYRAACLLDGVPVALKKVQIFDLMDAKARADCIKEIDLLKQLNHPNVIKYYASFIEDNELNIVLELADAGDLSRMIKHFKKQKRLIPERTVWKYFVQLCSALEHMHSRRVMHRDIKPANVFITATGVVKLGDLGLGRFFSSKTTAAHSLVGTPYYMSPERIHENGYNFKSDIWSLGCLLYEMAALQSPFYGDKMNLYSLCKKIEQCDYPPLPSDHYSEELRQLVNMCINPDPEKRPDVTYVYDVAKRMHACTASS
# [10] = biological target: T2, Serine/threonine-protein kinase B-raf; test: Inhibition of BRAF in human HeLa cells lysate pre incubated for 15 mins followed by ATP acyl phosphate probe addition and measured after 10 mins by LC-MS/MS analysis; assay type: subcellular; method in brief: as §1
# [11] = Inhibition of HGK/MINK/TNIK in human HeLa cells lysate pre incubated for 15 mins followed by ATP acyl phosphate probe addition and measured after 10 mins by LC-MS/MS analysis; assay type: subcellular
# [12] = biological target: T3, Interleukin-1 receptor-associated kinase 4 (Homo sapiens) (UniProt Q9NWZ3); test: Inhibition of IRAK4 in human HeLa cells lysate at 50 uM pre incubated for 15 mins followed by ADP acyl phosphate probe addition and measured after 10 mins by LC-MS/MS analysis relative to control; assay type: subcellular; conditions: time 25.0 min
# T3 sequence (whole entry): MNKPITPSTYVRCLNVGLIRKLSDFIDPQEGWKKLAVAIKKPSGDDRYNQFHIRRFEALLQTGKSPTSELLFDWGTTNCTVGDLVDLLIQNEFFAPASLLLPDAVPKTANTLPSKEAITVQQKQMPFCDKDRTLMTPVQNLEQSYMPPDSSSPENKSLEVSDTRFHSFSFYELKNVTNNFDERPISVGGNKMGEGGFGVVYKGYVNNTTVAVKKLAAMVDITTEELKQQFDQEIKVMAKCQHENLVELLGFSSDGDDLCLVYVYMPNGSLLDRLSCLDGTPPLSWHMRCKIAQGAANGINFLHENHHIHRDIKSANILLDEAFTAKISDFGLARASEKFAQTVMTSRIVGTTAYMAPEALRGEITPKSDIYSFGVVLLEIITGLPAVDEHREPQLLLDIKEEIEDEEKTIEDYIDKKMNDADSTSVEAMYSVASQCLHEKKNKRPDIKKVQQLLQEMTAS
smiles,measurement,setting,value
CCOc1cc(N2CCC(O)CC2)ccc1Nc1ncc2c(n1)N(C)c1ccccc1C(=O)N2C,inhibition,[1],-1.9%
same,inhibition,[2],22.3%
same,inhibition,[3],-9.9%
same,inhibition,[4],inactive
same,inhibition,[5],-8.6%
same,inhibition,[6],2.3%
same,IC50,[7],10 µM
same,inhibition,[8],10.2%
same,IC50,[9],> 50 µM
same,IC50,[10],> 50 µM
same,IC50,[11],> 50 µM
same,inhibition,[12],-0.4%
